Measurements from ChEMBL document CHEMBL1122999 (J Med Chem, 1985).

Legend:
[1] = molecular target: 4-aminobutyrate aminotransferase, mitochondrial (Rattus norvegicus) (UniProt P50554); experiment: Percent of enzyme inhibition by Gamma-amino-N-butyrate transaminase assay method; conditions: concentration not given here
Summary of the method: (§1)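 Rat diencephalon-midbrain homogenate in Tris-HCl pH 8.0 with Triton X-100. Incubated with 2 mM α-ketoglutarate, 0.2 mM GABA and 20 µM pyridoxal phosphate, test agent at 1 mM final, 30 min at 37 °C. Blanks held at 4 °C. Glutamate formed read fluorometrically as NADH via glutamate dehydrogenase.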

[2] = molecular target: T1, Glutamate decarboxylase 1 (Rattus norvegicus) (UniProt P18088); experiment: Percent of enzyme inhibition by Glutamate decarboxylase assay method; conditions: concentration not given here
T1 sequence (whole entry): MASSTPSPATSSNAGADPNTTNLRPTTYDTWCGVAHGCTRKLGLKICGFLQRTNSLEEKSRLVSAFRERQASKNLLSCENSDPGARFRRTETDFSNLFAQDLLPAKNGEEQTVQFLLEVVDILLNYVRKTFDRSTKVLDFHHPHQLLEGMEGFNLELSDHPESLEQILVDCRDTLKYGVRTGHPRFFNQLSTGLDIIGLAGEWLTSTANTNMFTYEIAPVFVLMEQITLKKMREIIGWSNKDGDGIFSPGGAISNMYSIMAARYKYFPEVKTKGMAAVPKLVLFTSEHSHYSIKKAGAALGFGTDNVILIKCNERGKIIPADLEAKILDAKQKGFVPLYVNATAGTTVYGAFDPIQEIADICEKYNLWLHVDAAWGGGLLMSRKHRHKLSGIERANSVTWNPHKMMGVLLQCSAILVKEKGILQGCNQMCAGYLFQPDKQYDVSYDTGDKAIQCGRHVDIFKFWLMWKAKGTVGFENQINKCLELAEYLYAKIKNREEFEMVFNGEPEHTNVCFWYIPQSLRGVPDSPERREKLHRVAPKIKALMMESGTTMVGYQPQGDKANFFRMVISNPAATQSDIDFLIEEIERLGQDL
Summary of the method: (§2)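 Homogenate of rat diencephalon-midbrain in phosphate buffer pH 6.5 with Triton X-100. Incubated with 5 mM l-glutamate, 10 µM pyridoxal phosphate and test agent at 1 mM final, 30 min at 37 °C. Stopped by boiling; boiled-enzyme blanks used. GABA formed quantified fluorometrically with GABAase and NADPH.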

[3] = Dissociation constant pKa (CO2H) of the compound; format: physicochemical
[4] = Dissociation constant pKa (N) of the compound; format: physicochemical
[5] = species on record: Rattus norvegicus; experiment: (§3) Inhibition of GABA uptake from rat diencephalon-midbrain,; format: functional
[6] = as §3; conditions: concentration not given here
Summary of the method: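 Rat diencephalon-midbrain P2 synaptosomal fraction (0.32 M sucrose homogenate, differential centrifugation), pooled from three rats. Preincubated 15 min at 37 °C with inhibitor in oxygenated Tris/NaCl buffer pH 7.4 containing 2.7 mM CaCl2 and 10 µM aminooxyacetic acid. Then 3 min uptake of 1 µM [3H]GABA, filtration, scintillation counting, minus 0 °C uptake. Screened at 10, 1, 0.1 µM in quadruplicate.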

[7] = molecular target: T2, GABA-A receptor; anion channel (Rattus norvegicus) (UniProt O09028+P15431+P18506+P18508+P19969+P20236+P23574+P23576+P28471+P28473+P30191+P62813+P63079+P63138+Q91ZM7+Q9ES14); conditions: Cerebellum, 0.003-0.006 uM
[8] = species on record: Rattus norvegicus; experiment: (§4) Inhibition of Norepinephrine uptake from rat diencephalon-midbrain; format: functional
[9] = species on record: Rattus norvegicus; experiment: Inhibition of GABA uptake from rat diencephalon-midbrain at 100 uM concentration; format: functional
[10] = molecular target: GABA-A receptor; anion channel; experiment: Displacement of [3H]- muscimol from GABA-A receptor from rat cerebellum membrane at 0.24-0.45 uM; format: tissue-based
[11] = molecular target: T2, GABA-A receptor; anion channel (Rattus norvegicus); experiment: Displacement of [3H]- muscimol from GABA-A receptor from rat cerebellum membrane at 100 uM; format: tissue-based
[12] = species on record: Rattus norvegicus; experiment: Inhibition of GABA uptake from rat diencephalon-midbrain at 1 uM concentration; format: functional
Summary of the method: (§5)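 P2 synaptosomal fraction prepared from rat brain in 0.32 M sucrose by 1000g and 16500g spins. About 150 µg protein preincubated 15 min at 37 °C with inhibitor in oxygenated Tris/NaCl buffer, pH 7.4, containing 2.7 mM CaCl2 and 10 µM aminooxyacetic acid. Uptake of 1 µM [3H]GABA run for 3 min, then filtered and counted. Accumulation at 0 °C subtracted. Screening at 10, 1 and 0.1 µM in quadruplicate on pooled diencephalon-midbrain tissue.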

[13] = species on record: Rattus norvegicus; experiment: Inhibition of GABA uptake from rat diencephalon-midbrain; format: functional; summary of the method: as §5
[14] = molecular target: T2, GABA-A receptor; anion channel (Rattus norvegicus); experiment: Percent inhibition of [3H]- Diazepam binding to GABA-A Benzodiazepine receptor of rat frontal cortex membranes; format: cell membranes; conditions: Membrane, concentration not given here
Summary of the method: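 Rat frontal cortex membranes with 1.5 nM [3H]diazepam (KD 9.7 nM). Nonspecific binding defined with 3 µM diazepam.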

[15] = molecular target: 4-aminobutyrate aminotransferase, mitochondrial (Rattus norvegicus) (UniProt P50554); experiment: Percent inhibition of Gamma-amino-N-butyrate transaminase from rat was evaluated; conditions: concentration not given here; summary of the method: as §1
[16] = molecular target: T1, Glutamate decarboxylase 1 (Rattus norvegicus); experiment: Percent inhibition of Glutamate decarboxylase from rat was evaluated; conditions: concentration not given here; summary of the method: as §2
[17] = species on record: Rattus norvegicus; experiment: Inhibition of GABA uptake from rat diencephalon-midbrain at 10 uM concentration; format: functional; summary of the method: as §5
[18] = molecular target: Norepinephrine transporter (Rattus norvegicus, UniProt Q9WTR4); experiment: as §4
[19] = as §3; summary of the method: as §5
[20] = molecular target: Muscarinic acetylcholine receptor (Rattus norvegicus) (UniProt P08482+P08483+P08485+P08911+P10980); experiment: Percent inhibition of Muscarinic acetylcholine receptor from rat striatal membrane using [3H]- QNB as radioligand at 100 uM
Summary of the method: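 Displacement on rat striatal membranes using 0.23 nM [3H]QNB (KD 0.20 nM). Nonspecific binding defined with 1 µM atropine.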

[21] = molecular target: Adrenergic receptor alpha-1 (Rattus norvegicus) (UniProt P15823+P23944+P43140); experiment: Percent inhibition of alpha-1 adrenergic receptor from rat cortical membrane using [3H]- WB-4101 as radioligand at 10 uM
Summary of the method: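 Rat cortical membranes labelled with 0.22 nM [3H]WB4101 (KD 0.306 nM). Nonspecific binding defined with 100 µM norepinephrine.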

[22] = Dissociation constant pKa (N) was evaluated; format: physicochemical
[23] = Distribution coefficient was evaluated; format: physicochemical; conditions: octanol/water
Summary of the method: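 Distribution coefficient (log D) measured between 1-octanol and phosphate buffer, pH 7.4.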

[24] = Dissociation constant pKa (CO2H) was evaluated; format: physicochemical
[25] = molecular target: Serotonin 1 (5-HT1) receptor (Rattus norvegicus) (UniProt P28564+P30940+P19327+P28565); experiment: Percent inhibition of 5-hydroxytryptamine 1 receptor from rat cortex membrane using [3H]- serotonin as radioligand at 33 uM
[26] = molecular target: D(2) dopamine receptor (Rattus norvegicus) (UniProt P61169); experiment: Percent inhibition of Dopamine receptor D2 from rat striatal membrane using [3H]- spiroperidol as radioligand at 50 uM
Summary of the method: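 Rat striatal membranes with 0.22 nM [3H]spiroperidol (KD 0.287 nM). Nonspecific binding defined with 1 µM d-butaclamol.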

[27] = molecular target: T1, Glutamate decarboxylase 1 (Rattus norvegicus); experiment: Percent of enzyme inhibition by Glutamate decarboxylase (GAD) assay method; conditions: concentration not given here; summary of the method: as §2

Norepinephrine transporter, sequence (Q9WTR4 whole entry): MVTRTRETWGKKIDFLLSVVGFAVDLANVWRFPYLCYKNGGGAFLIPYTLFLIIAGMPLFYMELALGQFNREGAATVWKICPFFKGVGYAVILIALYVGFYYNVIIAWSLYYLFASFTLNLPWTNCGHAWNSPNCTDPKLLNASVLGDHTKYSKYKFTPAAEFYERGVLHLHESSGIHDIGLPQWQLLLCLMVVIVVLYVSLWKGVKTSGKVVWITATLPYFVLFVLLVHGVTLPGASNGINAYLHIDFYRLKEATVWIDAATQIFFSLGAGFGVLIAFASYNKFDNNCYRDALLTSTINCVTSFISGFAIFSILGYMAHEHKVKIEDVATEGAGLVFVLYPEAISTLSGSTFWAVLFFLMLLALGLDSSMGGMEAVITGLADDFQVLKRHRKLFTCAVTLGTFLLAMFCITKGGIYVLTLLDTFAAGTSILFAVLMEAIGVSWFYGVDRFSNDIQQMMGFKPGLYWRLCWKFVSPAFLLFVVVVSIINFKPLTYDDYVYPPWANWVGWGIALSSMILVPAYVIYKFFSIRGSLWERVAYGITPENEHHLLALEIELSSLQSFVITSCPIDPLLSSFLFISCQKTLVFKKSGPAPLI
4-aminobutyrate aminotransferase, mitochondrial (Rattus norvegicus), sequence (P50554 28-500 limits assumed): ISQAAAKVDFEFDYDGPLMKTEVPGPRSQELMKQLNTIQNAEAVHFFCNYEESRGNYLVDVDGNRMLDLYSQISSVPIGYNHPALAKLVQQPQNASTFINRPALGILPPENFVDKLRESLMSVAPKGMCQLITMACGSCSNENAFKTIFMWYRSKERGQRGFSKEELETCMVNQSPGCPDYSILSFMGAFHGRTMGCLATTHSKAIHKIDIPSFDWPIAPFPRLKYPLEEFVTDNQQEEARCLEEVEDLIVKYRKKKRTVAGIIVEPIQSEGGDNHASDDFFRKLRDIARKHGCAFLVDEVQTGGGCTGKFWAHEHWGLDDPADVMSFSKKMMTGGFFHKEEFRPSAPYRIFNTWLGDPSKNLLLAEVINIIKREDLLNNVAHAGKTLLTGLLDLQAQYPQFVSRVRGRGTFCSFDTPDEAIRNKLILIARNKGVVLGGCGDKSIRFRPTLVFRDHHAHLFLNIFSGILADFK
D(2) dopamine receptor (Rattus norvegicus), sequence (P61169 whole entry): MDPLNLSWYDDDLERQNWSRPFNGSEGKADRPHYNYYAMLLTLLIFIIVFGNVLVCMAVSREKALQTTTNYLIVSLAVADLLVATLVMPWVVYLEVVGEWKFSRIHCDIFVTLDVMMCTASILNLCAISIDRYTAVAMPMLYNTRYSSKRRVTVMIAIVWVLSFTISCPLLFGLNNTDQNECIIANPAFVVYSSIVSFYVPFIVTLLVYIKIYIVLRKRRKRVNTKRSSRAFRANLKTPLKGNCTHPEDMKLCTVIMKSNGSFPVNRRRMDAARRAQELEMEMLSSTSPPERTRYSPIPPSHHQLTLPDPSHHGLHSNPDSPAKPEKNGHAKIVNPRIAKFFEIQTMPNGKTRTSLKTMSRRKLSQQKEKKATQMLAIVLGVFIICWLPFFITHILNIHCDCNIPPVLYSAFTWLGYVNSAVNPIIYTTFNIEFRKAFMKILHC

O=C(O)C1CCCNC1 (configuration not stated) [NIPECOTIC ACID]
inhibition [1]: 3%
inhibition [2]: 0%
pKa [3]: 3.45
pKa [4]: 10.3
IC50 [5]: 3.94 µM

COC(=O)C1=CCCNC1
inhibition [6]: 4%

NCc1cc(O)no1
inhibition [7]: 0.004%

CN(C)CCCN1c2ccccc2CCc2ccccc21 [IMIPRAMINE]
IC50 [8]: 0.027 µM
Inhibition [9]: 68%

O=C(O)CC1CCNC1 (configuration not stated)
IC50 [10]: 0.33 µM
IC50 [5]: 1.54 µM

NOCC(=O)O
inhibition [1]: 83%

NC1CCCC(C(=O)O)C1 (configuration not stated)
IC50 [5]: 8.13 µM

O=C(O)[C@H]1CCCN(CCC=C(c2ccccc2)c2ccccc2)C1
IC50 [8]: 180 µM
IC50 [5]: 1.91 µM

O=C(O)C1CNCCC1O (configuration not stated)
Inhibition [8]: 7%
inhibition [11]: 10%
IC50 [5]: 4.56 µM

O=C(O)C1CCCN(CCCC=C(c2ccccc2)c2ccccc2)C1 (configuration not stated)
Inhibition [12]: 31%

O=C(O)[C@H]1CCCNC1 [(S)-NIPECOTIC ACID]
IC50 [13]: 9.88 µM

O=C(O)[C@@H]1CCCN(CCC=C(c2ccccc2)c2ccccc2)C1
IC50 [8]: 123 µM
IC50 [5]: 0.11 µM

O=C(O)C1=CCCN(CCC=C(c2ccccc2)c2ccccc2)C1
inhibition [14]: 5%
IC50 [8]: 58.2 µM
inhibition [15]: 9%
inhibition [11]: 8%
inhibition [16]: 7%
IC50 [5]: 0.2 µM

O=C(O)C1CCCN(CC=C(c2ccccc2)c2ccccc2)C1 (configuration not stated)
Inhibition [17]: 5%

O=C(O)C1CN(CCC=C(c2ccccc2)c2ccccc2)CCC1O (configuration not stated)
IC50 [18]: 33.6 µM
inhibition [11]: 48%
IC50 [19]: 0.26 µM

O=C(O)C1CCCN(CCC=C(c2ccccc2)c2ccccc2)C1 (configuration not stated)
inhibition [14]: 21%
inhibition [20]: 12%
IC50 [8]: 117 µM
inhibition [21]: 12%
pKa [22]: 9.36
logD [23]: 1.14
inhibition [15]: 12%
pKa [24]: 3.32
inhibition [25]: 16%
inhibition [26]: 22%
inhibition [11]: 8%
inhibition [16]: 7%
IC50 [5]: 0.2 µM

O=C(O)CC1CCN(CCC=C(c2ccccc2)c2ccccc2)C1 (configuration not stated)
IC50 [18]: 108 µM
inhibition [11]: 20%
IC50 [19]: 0.12 µM

O=C(O)CCCNCCC=C(c1ccccc1)c1ccccc1
IC50 [18]: 35.1 µM
inhibition [11]: 35%
IC50 [19]: 16.5 µM

O=C(O)C1CCCN(CCCC(c2ccccc2)c2ccccc2)C1 (configuration not stated)
Inhibition [17]: 27%

O=C(O)C1CCCC(NCCC=C(c2ccccc2)c2ccccc2)C1 (configuration not stated)
IC50 [8]: 29.9 µM
Inhibition [17]: 54%

O=C(O)C1=CCCNC1 [GUVACINE]
inhibition [27]: 0%
inhibition [1]: 7%
inhibition [11]: 27%
IC50 [5]: 4.92 µM

NNC(=O)c1ccncc1
inhibition [2]: 42%

CCOC(=O)C1CCCNC1 (configuration not stated)
Inhibition [9]: 52%

CCOC(=O)C1CCCN(CCC=C(c2ccccc2)c2ccccc2)C1 (configuration not stated)
Increase [9]: 17%

O=C(O)[C@@H]1CCCNC1 [(R)-NIPECOTIC ACID]
IC50 [5]: 1.69 µM
